Data set [1] in a line: Microsomal stability in human liver microsomes assessed as parent compound remaining after 1 hrs. The following applies: read-out: Stability. The format is ADME, Microsome.
The subject of data set [2] is HL-60. The data set is described as follows: cells. The format is functional, cell-based. The following applies: Homo sapiens, HL-60, 72 h.
The test system of data set [3] is Plasmodium falciparum. The data set is described as follows: Antiplasmodial activity against Cambodian multidrug-resistant Plasmodium falciparum isolate incubated for 96 hrs measured by SYBR Green 1 assay. The format is functional, organism-based. In short, it runs like this: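 Cambodian isolates chosen by multidrug-resistance pattern, 10 per resistance type. Ring-synchronized cultures at 2% hematocrit and 1% starting parasitemia; 11-point 2-step dilutions from 500nM; 96h incubation, then SYBR-green I read-out. Mefloquine and monodesethylamodiaquine served as positive controls. Triplicate wells, one biological replicate per isolate.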

Data set [4] deals with Plasmodium falciparum. The data set is described as follows: Antiplasmodial activity against Plasmodium falciparum stage IIb-III gametocytes assessed as abnormal morphology by measuring fragile like extensions at highest concentration measured after 72 hrs using Geimsa staining based assay. The format is functional. In short, it runs like this: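 Day-4 stage IIb-III gametocytes (asexuals removed by N-acetyl glucosamine), about 1% gametocytemia at 2% hematocrit, treated 72h at 10, 5, 1 or 0.5 µM against 0.1% DMSO. Then washed and recultured with daily medium changes. Morphology and parasitemia scored daily on Giemsa-stained thin smears.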

In data set [5] the test system is Plasmodium berghei. The experiment in a line: Antimalarial activity against Plasmodium berghei infected in C57BL/6 mouse cerebral malaria model infected with assessed as increase in mouse survival days at 20 mg/kg, ip bid. The format is functional, organism-based. An outline of the steps: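 Female C57BL/6 mice, 6 weeks old, infected i.p. with 10⁵ iRBC of GFP-expressing P. berghei ANKA. Dosing i.p. started 2h post-infection and ran 4 days: hydrochloride salt at 20mg/kg twice daily, vehicle control, or chloroquine 25mg/kg daily. Parasitemia measured daily by flow cytometry of 200,000 RBCs and confirmed by Giemsa smears. Parasitemia and mortality followed 10 days; n=5 mice/group, single experiment.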

The target of a further data set is Histone deacetylase 3 (Homo sapiens, UniProt O15379). The data set is described as follows: Inhibition of human recombinant HDAC3 using Tosyl-Gly-ProLys(Ac)-AMC as substrate measured after 60 mins by fluorescence assay.
Chain of Histone deacetylase 3 (O15379 whole entry): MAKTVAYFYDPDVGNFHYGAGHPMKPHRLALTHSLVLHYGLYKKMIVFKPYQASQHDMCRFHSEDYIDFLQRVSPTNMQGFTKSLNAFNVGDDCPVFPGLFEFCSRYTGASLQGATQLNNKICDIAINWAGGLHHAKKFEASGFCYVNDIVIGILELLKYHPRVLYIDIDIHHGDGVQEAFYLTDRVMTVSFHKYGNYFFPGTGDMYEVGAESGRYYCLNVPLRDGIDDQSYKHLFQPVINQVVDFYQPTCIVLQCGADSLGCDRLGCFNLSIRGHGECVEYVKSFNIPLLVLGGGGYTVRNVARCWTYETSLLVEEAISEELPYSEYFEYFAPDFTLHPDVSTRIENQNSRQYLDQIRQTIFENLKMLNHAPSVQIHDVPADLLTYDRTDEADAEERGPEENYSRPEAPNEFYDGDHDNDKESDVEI
Data set [6] in a line: Stability in rat plasma assessed as parent compound remaining after 2 hrs. The note with it: read-out: Stability. Format: ADME, cell-free.
Data set [7] can be described thus: Stability in human plasma assessed as parent compound remaining after 2 hrs. The format is ADME, cell-free. The following applies: read-out: Stability.
Data set [8] has as its system Plasmodium falciparum. The experiment in a line: Antiplasmodial activity against synchronized ring stage Plasmodium falciparum 3D7 assessed as parasite reduction rate in lag phase by measuring time required to achieve maximum speed of action at 10 times IC50 concentration. Format: functional. In short, it runs like this: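 3D7 culture of mostly rings exposed to drug for 6, 24, 48, 72 or 96h. Then washed, serially diluted 1/3 in fresh RBC and grown 3 weeks. Growth read by SYBR-green I. Number of wells with growth used to back-calculate viable parasites at each time point and derive growth parameters. One experiment, run in duplicate.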

The nature of data set [9]: Inhibition of Plasmodium falciparum NF54 HDAC using extract measured after 60 mins by fluorescence assay.
Data set [10] in a line: Microsomal stability in rat liver microsomes assessed as parent compound remaining after 1 hrs. The format is ADME, Microsome. The following applies: read-out: Stability. On the technique in general: Liver microsomes are a subcellular fraction often used to study metabolism.
The test system of data set [11] is Plasmodium berghei. The data set is described as follows: Antimalarial activity against Plasmodium berghei infected in C57BL/6 mouse cerebral malaria model infected with assessed as growth reduction at 20 mg/kg, ip bid measured after 4 days. Format: functional, organism-based. The note with it: time 4.0 day. An outline of the steps:
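Female C57BL/6 mice, 6 weeks old, infected i.p. with 10⁵ iRBC of GFP-expressing P. berghei ANKA. Treatment began 2h post-infection: i.p. 20mg/kg twice daily for 4 days, vehicle controls alongside; chloroquine 25mg/kg daily as positive control. Hydrochloride salt used. Parasitemia read daily by flow cytometry of 200,000 RBCs and confirmed on Giemsa smears. Mortality followed for 10 days. Single experiment, 5 mice per group.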

For data set [12], the system named is Plasmodium falciparum. The data set is described as follows: Antiplasmodial activity against Plasmodium falciparum NF54 assessed as reduction in growth in intraerythrocytic development cycle at 3 times of IC50 concentration incubated for 6 hrs measured after 72 hrs of post synchronization […]. Format: functional, organism-based. An outline of the steps: (§1)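 NF54 asexual parasites tightly synchronized to 0–3hpi. Exposed for 6h at 3× or 10× IC50, starting at 0, 6, 12, 18, 24, 30, 36 or 42hpi. Cells then pelleted, washed in RPMI and returned to culture. Parasitemia counted at 72h post-synchronization on Giemsa-stained thin smears. Survival expressed relative to DMSO. Three independent experiments, one well per condition.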

Data set [13] relates to Plasmodium falciparum. The experiment in a line: Inhibition of Plasmodium falciparum HDAC activity using nuclear extract assessed as inhibition of acetylation at 1 to 10 uM. The following applies: dose 1-10 µM. An outline of the steps: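 P. falciparum protein extract (3x10⁻³mg) incubated with compound and 43 µM Tosyl-Gly-Pro-Lys(Ac)-AMC. Buffer: 25mM Tris-HCl pH 8, 140mM NaCl, 3mM KCl, 1mM MgCl₂. Run 45 min at 37°C, then trypsin 15min at RT, then ethanol. Fluorescence read at ex 380/em 460nm. Normalized to DMSO. Duplicates in ≥2 independent experiments.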

Data set [14] addresses Histone deacetylase (Homo sapiens) (UniProt Q13547+O15379+Q9UBN7+Q92769+Q9UQL6+Q8WUI4+Q9BY41+Q96DB2+P56524+Q9UKV0+Q969S8). The data set is described as follows: Inhibition of human HDAC activity using nuclear extract of HeLa cells assessed as inhibition of acetylation. The format is tissue-based. In short, it runs like this: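 HeLa nuclear extract (3x10⁻³mg) incubated with compound and 43 µM Tosyl-Gly-Pro-Lys(Ac)-AMC. Buffer: 25mM Tris-HCl pH 8, 140mM NaCl, 3mM KCl, 1mM MgCl₂. Run 45 min at 37°C, then trypsin (1mg/mL) 15min at RT, then ethanol. AMC fluorescence read at ex 380/em 460nm. Background subtracted; data normalized to DMSO. Duplicates in ≥2 independent experiments.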

Data set [15] deals with HL-60. The experiment in a line: Cytotoxicity against human HL-60 cells assessed as inhibition of cell proliferation at 32 uM measured after 72 hrs by ATPlite assay. Format: functional. An outline of the steps: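 Cells exposed to compound for 72h; viability read by ATPlite. DMSO control. Technical triplicates, at least two biological replicates. IC50 interpolated from the curves.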
For orientation: Cellular ATP, detected with luciferase, serves as a proxy for viable cell number.

The subject of data set [16] is Plasmodium falciparum. The data set is described as follows: Antiplasmodial activity against synchronized Plasmodium falciparum NF54 assessed as effect on ring stage parasite growth in intraerythrocytic development cycle at 3 times IC50 concentration measured upto 48 hrs of cell cycle by SYBR Green 1 assay. Format: functional, organism-based. The note with it: time hrs <=48.

The target in data set [17] is DNA (cytosine-5)-methyltransferase 3A (Homo sapiens) (UniProt Q9Y6K1). The experiment in a line: Inhibition of human DNMT3A methylation.
Chain of DNA (cytosine-5)-methyltransferase 3A (Homo sapiens) (Q9Y6K1 whole entry, looked up): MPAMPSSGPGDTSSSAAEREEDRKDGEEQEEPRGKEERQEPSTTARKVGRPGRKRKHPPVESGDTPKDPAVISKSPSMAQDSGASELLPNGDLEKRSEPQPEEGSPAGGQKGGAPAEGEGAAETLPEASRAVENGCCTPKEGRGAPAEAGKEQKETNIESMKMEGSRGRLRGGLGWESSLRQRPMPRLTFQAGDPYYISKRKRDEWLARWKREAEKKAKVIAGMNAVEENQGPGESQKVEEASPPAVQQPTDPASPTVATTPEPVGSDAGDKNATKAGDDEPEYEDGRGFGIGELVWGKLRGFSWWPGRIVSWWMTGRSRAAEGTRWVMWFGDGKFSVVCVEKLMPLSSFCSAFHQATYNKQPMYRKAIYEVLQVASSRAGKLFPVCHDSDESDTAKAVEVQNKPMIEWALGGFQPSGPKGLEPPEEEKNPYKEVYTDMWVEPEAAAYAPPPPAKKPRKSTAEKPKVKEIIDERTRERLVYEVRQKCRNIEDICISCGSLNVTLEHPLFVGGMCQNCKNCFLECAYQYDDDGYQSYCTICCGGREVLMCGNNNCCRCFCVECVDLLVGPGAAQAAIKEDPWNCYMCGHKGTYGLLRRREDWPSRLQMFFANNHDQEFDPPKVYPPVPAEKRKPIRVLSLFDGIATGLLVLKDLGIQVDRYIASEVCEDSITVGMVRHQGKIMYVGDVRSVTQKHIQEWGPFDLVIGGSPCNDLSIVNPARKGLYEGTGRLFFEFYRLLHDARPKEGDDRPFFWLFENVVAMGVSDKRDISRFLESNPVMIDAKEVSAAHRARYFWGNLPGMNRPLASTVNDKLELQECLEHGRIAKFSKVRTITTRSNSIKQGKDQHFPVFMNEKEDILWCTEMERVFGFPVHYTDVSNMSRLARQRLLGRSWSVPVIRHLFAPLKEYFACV
Data set [18] relates to Plasmodium falciparum. The experiment in a line: Antiplasmodial activity against synchronized Plasmodium falciparum NF54 assessed as effect on ring stage parasite growth in intraerythrocytic development cycle at 10 times IC50 concentration incubated upto 48 hrs measured after 72 hrs of post synchronization by SYBR Green 1 assay. The format is functional, organism-based. The following applies: time hrs <=48.

Data set [19] concerns Plasmodium falciparum. The data set is described as follows: Antiplasmodial activity against Plasmodium falciparum NF54 assessed as reduction in growth in intraerythrocytic development cycle at 10 times of IC50 concentration incubated for 6 hrs measured after 72 hrs of post synchronization […]. The format is functional, organism-based. In short, it runs like this: as §1

The subject of data set [20] is Plasmodium falciparum. The experiment in a line: Inhibition of Plasmodium falciparum DNMT activity using nuclear extract assessed as DNA methylation at 32 uM. In short, it runs like this:
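P. falciparum nuclear extracts tested at 32 µM compound, or the equivalent DMSO. DNA methylation activity normalized to the DMSO sample. Triplicates in two independent experiments.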

pIC50: −log10 of the molar value. Activity calls are given as the source filed them. No cut-off for these calls is given here.

For the compound `O=C(CCCCCCC(=O)Nc1ccc(C(=O)NC2CCNCC2)cc1)NO`, the remaining at 1 h in data set [1] and in data set [10] was 100% in each case. Moreover, the pIC50 with HL-60 [2] is 4.00; in the data set on Plasmodium falciparum [3], 7.15; on Histone deacetylase 3 it was 6.96; in data set [9] it was 6.32. Further, the Activity entry in the data set on Plasmodium falciparum [4] is “<=90%”. In the data set with Plasmodium berghei [5], the Survival entry was “Active”. The remaining at 2 h in data set [6] and in [7] was 85% in each case. Also, the Time in the data set with Plasmodium falciparum [8] amounted to 6 h. The outcome with Plasmodium berghei [11] was Active.

On to `CCN(CC)CCNC(=O)c1ccc(NC(=O)CCCCCCC(=O)NO)cc1`, for which the outcome in the data set on Plasmodium falciparum [12], with Plasmodium falciparum [16], in the data set on Plasmodium falciparum [18], in the data set on Plasmodium falciparum [19] and in the data set with Plasmodium falciparum [20] was inactive. Further, the result in the data set with Plasmodium falciparum [13] was Active. Besides, the inhibition entry in data set [14] is “Active”. Moreover, the inhibition at 32 µM in the data set with HL-60 [15] is 65%. Further, the inhibition result in [17] is “inactive”. For the same compound, the pIC50 in the data set on Plasmodium falciparum [3] was 7.12; on Histone deacetylase 3 it was 7.15; in data set [9] it was 6.42. In addition, the Activity result in the data set on Plasmodium falciparum [4] is listed as “<=90%”. The Time with Plasmodium falciparum [8] was found to be 0 h.

Usually pIC50 stands for the IC50 on a negative log10 scale, so that one unit is a factor of ten. As a reminder, the inhibition is the drop in the measured response relative to a control, in per cent.

The values above are taken from ChEMBL document CHEMBL5034012, “Procainamide-SAHA Fused Inhibitors of hHDAC6 Tackle Multidrug-Resistant Malaria Parasites” (J Med Chem, 2021).
